This is an account of results in ChEMBL document CHEMBL4428115, “Molecular docking studies, biological and toxicity evaluation of dihydroisoquinoline derivatives as potential anticancer agents” (Bioorg Med Chem, 2016).

Each structure is given as a SMILES string. Activity calls are given as the source filed them. The calls are words filed in the database; no cut-off is given here.

For series [1], the system named is HL60/MX2. Briefly: Antiproliferative activity against human HL60/MX2 cells at 290 uM after 72 hrs by MTT assay. The class given is functional, cell-based. In a few lines: (§1)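 MTT read-out in leukemia cells exposed 72 h to the highest concentration, 100 µg/ml (290 µM), expressed as % proliferation inhibition. Cells seeded at 1 × 10^4 per well 24 h beforehand; MTT for 4 h, DMF/SDS lysis, 570 nm.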

For series [2], the system named is HL-60. Briefly: Antiproliferative activity against human HL60 cells at 290 uM after 72 hrs by MTT assay. The class given is functional, cell-based. In a few lines:
as §1
Background: Formazan colour is commonly taken as a measure of viable cells.

Series [3] relates to MCF10. Put plainly: (§2) Antiproliferative activity against human MCF10 cells at 290 uM after 72 hrs by SRB assay. The following applies: mcf10, 72 h, 290 µM. The class given is cell-based. In a few lines: (§3)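 SRB test of adherent cells after 72 h exposure at the highest concentration, 100 µg/ml (290 µM). Cells plated at 1 × 10^4 per well 24 h before treatment; TCA fixation, 0.4% SRB staining, OD 540 nm. Result expressed as % inhibition of proliferation.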
(In general: In SRB staining, fixed cells bind dye roughly in proportion to their protein.)

Series [4] is described as follows: Antiproliferative activity against HLMEC at 290 uM after 72 hrs by SRB assay. The note with it: human. The gist of the method:
as §3

For series [5], the system named is MCF7. Put plainly: Antiproliferative activity against human MCF7 cells at 290 uM after 72 hrs by SRB assay. The class given is functional. In a few lines:
as §3

The subject of series [6] is BALB/3T3. Briefly: (§4) Antiproliferative activity against mouse BALB/3T3 cells at 290 uM after 72 hrs by SRB assay. The class given is cell-based. The note with it: balb/3t3, 72 h, 290 µM. In a few lines:
as §3

The test system of series [7] is MCF10. Briefly: Antiproliferative activity against human MCF10 cells after 72 hrs by SRB assay. The class given is cell-based. The following applies: MCF10, 72 h. The gist of the method: (§5)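 Adherent cells plated at 1 × 10^4 per well 24 h before treatment, then exposed 72 h to compounds diluted from 20 mg/mL DMSO stock (0.01–1000 µg/mL). Fixed in cold 50% TCA at 4°C for 1 h, stained with 0.4% sulforhodamine B, bound dye extracted with 10 mM Tris, OD at 540 nm. Triplicates, 3–5 experiments; IC50 per experiment, mean ± SD.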

Series [8] is described as follows: Antiproliferative activity against HLMEC after 72 hrs by SRB assay. Also on record: species or system Homo sapiens. In a few lines: as §5
The subject of series [9] is HL-60. Briefly: Antiproliferative activity against human HL60 cells after 72 hrs by MTT assay. The following applies: HL-60, 72 h. The class given is functional, cell-based. In a few lines:
(§6)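 Leukemia cells seeded at 1 × 10^4 per well 24 h before adding compounds (0.01–1000 µg/mL from DMSO stock), exposed 72 h. MTT (5 mg/mL stock) added for 4 h, then DMF/SDS lysis mixture; absorbance at 570 nm read after 24 h. Triplicates per experiment, 3–5 repeats; IC50 calculated per experiment, reported as mean ± SD.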

Series [10] deals with MCF7. Briefly: Antiproliferative activity against human MCF7 cells after 72 hrs by SRB assay. The class given is functional, cell-based. The following applies: MCF7, 72 h. In a few lines:
as §5

In series [11] the test system is BALB/3T3. Briefly: Antiproliferative activity against mouse BALB/3T3 cells after 72 hrs by SRB assay. The class given is cell-based. The note with it: BALB/3T3, 72 h. In a few lines: as §5
Series [12] concerns LoVo. Briefly: Antiproliferative activity against human LoVo cells at 290 uM. The class given is functional. The note with it: read-out: GI.
Series [13] concerns A549. Put plainly: Antiproliferative activity against human A549 cells at 290 uM. The following applies: read-out: GI. The class given is functional.
The nature of series [14]: Antiproliferative activity against human LoVo/DX cells at 290 uM. The class given is functional. The following applies: read-out: GI.
A short description of series [15]: as §2. The class given is cell-based. The note with it: MCF10 cells, read-out: GI. The gist of the method: as §3
Series [16] can be described thus: as §4. The following applies: BALB/3T3 cells, read-out: GI. The class given is cell-based. In a few lines: as §3
For series [17], the system named is HL60/MX2. Put plainly: Antiproliferative activity against human HL60/MX2 cells after 72 hrs by MTT assay. The class given is functional, cell-based. The note with it: HL60/MX2, 72 h. In a few lines: as §6

For the molecule `O=C(O)C1Cc2cc(O)cc(O)c2C=N1` (stereo not given), the “growth inhibition (GI)” value in series [1], in series [2] and in series [5] was “inactive” throughout. Also, the Activity result in series [3], in series [4] and in series [6] was “Non-Toxic” each time.

With `O=C(O)C1Cc2cc(O)c(Br)c(O)c2C=N1` (stereo not given), the “growth inhibition (GI)” value in series [1], in series [2] and in series [5] was “inactive” each time. Besides, the Activity result in [3], in [4] and in series [6] was “Non-Toxic” throughout.

Usually IC50 stands for the midpoint of a concentration-inhibition curve. Read a high IC50 as lower potency. `O=C(O)C1Cc2cc(O)c(O)c(Br)c2C=N1` (stereo not given): the IC50 in series [7] is 904 µM; in [8] it was 126 µM; in series [9] it was 156 µM; in [10], 224 µM; in series [11], 183 µM. In addition, the “growth inhibition (GI)” value in series [1] is “inactive”.

As to `CC(C)C[C@H](NC(=O)[C@@H](O)[C@H](N)Cc1ccccc1)C(=O)O` [UBENIMEX], the inhibition of growth at 290 µM in series [12] worked out at 54.8%; in [13], 48%; in [14], 26.9%; in series [5] (MCF7, 72 h, read-out: GI), 63.8%. It took 150 µM to reach half-maximal inhibition in series [10] (IC50). Moreover, the inhibition at 72 h, 290 µM is 26.9% in [15] and 37.7% in series [16].

`COc1cc2c(cc1OC)CCC(C(=O)OCc1ccccc1)(C(=O)OCc1ccccc1)N=C2`: the half-inhibitory concentration (IC50) was determined as 657 µM in series [8], 734 µM in series [10] and 929 µM in [11]. The “growth inhibition (GI)” value in series [2] was “inactive”.

In the case of `CCOC(=O)C(Cc1cc(OCc2ccccc2)cc(OCc2ccccc2)c1)(NC=O)C(=O)OCC`, the figures for the IC50 in [8] and in series [11] were 46.5 µM and 68.6 µM, respectively. The “growth inhibition (GI)” value in series [1], in series [2] and in [5] was “inactive” throughout.

Regarding `O=C(O)C1CCc2cc(O)c(O)cc2C=N1` (stereo not given), the figures for the IC50 in [7], in series [8] and in [10] were 3330 µM, 1590 µM and 1700 µM, respectively. Also, the “growth inhibition (GI)” value in [1] and in series [2] was “inactive” throughout. For the same molecule, the Activity entry in series [6] is on record as “Non-Toxic”.

As to `C[C@@]1(C(=O)O)Cc2cc(O)c(O)cc2C2C(Cl)C(=O)N21` (stereo not given in full), the IC50 was found to be 1960 µM in series [7], 1140 µM in series [8], 1200 µM in [10] and 1960 µM in [11]. The “growth inhibition (GI)” value in [1] and in series [2] was “inactive” in each case.

For `O=C(O)C1Cc2cc(O)c(O)cc2C=N1` (stereo not given), the IC50 in series [8] was determined as 1550 µM; in series [10] it was 1240 µM; in series [11] it was 1830 µM. Moreover, the “growth inhibition (GI)” value in [1] and in [2] was “inactive” each time.

For the molecule `O=C(O)C1Cc2cc(O)c(I)cc2C=N1` (stereo not given), the “growth inhibition (GI)” value in [1], in series [2] and in series [5] was “inactive” in each case. Further, the Activity result in series [3], in [4] and in series [6] was “Non-Toxic” in each case.

Take `O=C(O)C1Cc2c(O)c(O)cc(Br)c2C=N1` (stereo not given): the half-inhibitory concentration (IC50) in series [7] was 1440 µM; in [8], 562 µM; in [9], 104 µM; in series [10], 660 µM; in [11], 1260 µM; in series [17] it was 247 µM.

Turning to `O=C(O)C1Cc2cc(O)c(O)c(O)c2C=N1` (stereo not given), the half-inhibitory concentration (IC50) in series [7] came to 249 µM; in series [8] it was 150 µM; in [9] it was 124 µM; in [10], 84.7 µM; in series [11], 235 µM; in [17], 149 µM.

On to `O=C(O)C1Cc2cc(O)c(O)c(I)c2C=N1` (stereo not given), for which the IC50 in [7] was 897 µM; in [8] it was 307 µM; in series [10] it was 342 µM. In addition, the “growth inhibition (GI)” value in series [1] and in series [2] was “inactive” throughout. Further, the Activity entry in [6] is on record as “Non-Toxic”.
